The list is not random: actives were taken first. Their share in the collection is about 3%.
Kir21 inh – inhibitors of mouse Kir2.1 inward-rectifier potassium channel | Inward rectifier potassium channel 2 (Mus musculus), P35561 | B-score at 10 µM | hit rate 0.85% among 310,000 | HEK293-Kir2.1, FluxOR thallium flux fluorescence; hits give low values;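 active means fluorescence ratio B-score at or below minus 3 SD of library scores, with starting-brightness B-score within 2 SD, cut at about -4.2 in these data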;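 further: channel flux triggered by added potassium and thallium sulfate stimulus; B-score of peak minus minimum fluorescence over baseline after thallium stimulus; more negative B-score means stronger Kir2.1 block with less thallium influx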
ANO1 activ – TMEM16A chloride channel activators or potentiators, primary screen, cell-based, HTS. Anoctamin-1 (Mus musculus), Q8BHY3. HEK293 TMEM16A/YFP-H148Q/I152L, iodide quench fluorescence; hits give low values. B-score at 10 µM. hit rate 0.3% among 340,000;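 active means fluorescence-ratio B-score plate-corrected deviation score at least 3 library SD below zero, with starting fluorescence score within 5 deviations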;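 further: channel opened by trigger with iodide after compound preincubation; score built on the fluorescence ratio of max minus min over baseline; more negative score means more quench and so TMEM16A activation or potentiation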
Target sequence (Q8BHY3 whole entry, looked up): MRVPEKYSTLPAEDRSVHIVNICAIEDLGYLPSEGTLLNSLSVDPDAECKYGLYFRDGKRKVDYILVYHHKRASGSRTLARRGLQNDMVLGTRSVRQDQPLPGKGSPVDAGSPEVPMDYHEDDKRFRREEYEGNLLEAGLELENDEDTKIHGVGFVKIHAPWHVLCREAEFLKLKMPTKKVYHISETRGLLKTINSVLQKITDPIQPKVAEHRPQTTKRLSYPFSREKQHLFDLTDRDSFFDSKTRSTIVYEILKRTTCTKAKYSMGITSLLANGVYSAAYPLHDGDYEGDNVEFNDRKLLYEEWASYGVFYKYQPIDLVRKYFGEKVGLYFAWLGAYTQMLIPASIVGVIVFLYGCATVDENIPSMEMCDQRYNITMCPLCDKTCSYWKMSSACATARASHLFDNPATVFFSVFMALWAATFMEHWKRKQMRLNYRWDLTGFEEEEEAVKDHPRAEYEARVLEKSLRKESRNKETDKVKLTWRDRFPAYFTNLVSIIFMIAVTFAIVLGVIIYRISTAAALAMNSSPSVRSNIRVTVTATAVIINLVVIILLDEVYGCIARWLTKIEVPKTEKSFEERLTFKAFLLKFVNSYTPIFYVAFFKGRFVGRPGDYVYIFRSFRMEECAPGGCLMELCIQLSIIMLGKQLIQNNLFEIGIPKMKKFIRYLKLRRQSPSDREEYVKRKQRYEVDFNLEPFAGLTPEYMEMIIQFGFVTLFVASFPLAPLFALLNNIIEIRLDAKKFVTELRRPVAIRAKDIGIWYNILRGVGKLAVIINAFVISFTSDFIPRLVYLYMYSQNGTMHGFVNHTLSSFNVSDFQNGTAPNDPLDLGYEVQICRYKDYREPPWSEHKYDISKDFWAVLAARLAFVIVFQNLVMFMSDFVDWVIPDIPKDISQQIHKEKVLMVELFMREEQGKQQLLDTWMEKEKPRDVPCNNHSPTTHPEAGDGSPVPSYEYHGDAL
SR-BI DiI-HDL act – activators of SR-BI mediated DiI-HDL uptake, primary screen, ldlA[mSR-BI] CHO cells, DiI fluorescence; 3 h; 100 = double the neutral-control signal; activation, % at 12.5 µM; hit rate 0.096% among 320,000;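 active means mean replicate activation of at least 60% and every replicate at or above 60%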;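 further: 0% = median plate neutral-control signal and 100% = twice that signal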
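Material – SR-BI-overexpressing, LDLR-lacking CHO cells · Medium – BSA-supplemented, HEPES-buffered Ham's F12, pH 7.4 · Doses – single concentration · Times – compound with DiI-HDL co-incubation, 3 h at 37 °C · Measured by – bottom-read fluorescence, 550/595 nm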
SR-BI DiI inh – inhibitors of SR-BI mediated HDL lipid uptake, primary screen, ldlA[mSR-BI] cells, fluorescence, single point; Scavenger receptor class B member 1 (Mus musculus), Q61009; ldlA[mSR-BI] CHO cells, DiI-HDL uptake fluorescence, 3 h; hit rate 0.96% among 320,000; inhibition, % at 12.5 µM;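 active means mean replicate inhibition of at least 70% and a set share of replicates each scoring 70 or more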;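 further: 0% = median of neutral control wells and 100% = median of positive control wells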
DNA FID counter – compounds displacing fluorescent DNA intercalator, primary screen, artefact control for HCV NS3 helicase inhibitor project, biochemical, FID fluorescence. inhibition, % at 7.9 µM. DNA fluorescent intercalator displacement. hit rate 0.17% among 290,000; in the data active means inhibition above about 37%;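 further: 0% = vehicle and 100% = reference compound; higher means more ethidium bromide displaced from hairpin DNA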
ANO1 block – TMEM16A chloride channel inhibitors, primary screen, cell-based, HTS | Anoctamin-1 (Mus musculus), Q8BHY3 | HEK293 TMEM16A/YFP iodide influx fluorescence, ionomycin | normalized B-score (activity score, 25-100; higher = stronger inhibition) at 10 µM | hit rate 1.2% among 310,000 | AID 588511, 2011;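 active means ratio plate-corrected score three or more library SD toward inhibition, starting fluorescence score within five deviations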;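 further: score derived from kinetic fluorescence span divided by baseline fluorescence per well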
* marks the source's active call; other numbers are inactive results.

How did COc1ccc(S(=O)(=O)Nc2ccc(F)cc2)cc1N(C)S(=O)(=O)c1ccc(Cl)cc1 do in these assays?
Kir21 inh: -0.67; ANO1 activ: inactive; SR-BI DiI-HDL act: -15; SR-BI DiI inh: 15; DNA FID counter: -7; ANO1 block: inactive

What do the screens show for `O=C(CSc1nnc(NC2CCCCC2)s1)Nc1ccc2c(c1)C(=O)c1ccccc1C2=O`?
Kir21 inh: -1.3; ANO1 activ: inactive; SR-BI DiI-HDL act: -73; SR-BI DiI inh: 73*; DNA FID counter: 2; ANO1 block: inactive

What do the screens show for `Cc1cccc(/C=N/NC(=O)Cc2ccc(Cl)cc2)c1O`?
Kir21 inh: 0.61; ANO1 activ: inactive; SR-BI DiI-HDL act: -6; SR-BI DiI inh: 6; DNA FID counter: -11; ANO1 block: inactive

Results for Nc1nc(-c2ccccc2)c(-c2ccc([N+](=O)[O-])cc2)s1 ?
Kir21 inh: -0.22; ANO1 activ: inactive; SR-BI DiI-HDL act: -18; SR-BI DiI inh: 18; DNA FID counter: 4; ANO1 block: inactive

Results for O=C(NC1CCN(C(=O)Nc2ccc(F)cc2)CC1)c1ccc(F)cc1 ?
Kir21 inh: 0.52; ANO1 activ: -5.2*; DNA FID counter: -7; ANO1 block: inactive

How did OC(COc1ccccc1)CN1CCC(Cc2ccccc2)CC1 (configuration not stated) do in these assays?
Kir21 inh: 1.5; ANO1 activ: inactive; SR-BI DiI-HDL act: 43; SR-BI DiI inh: -43; DNA FID counter: 9; ANO1 block: inactive

Results for C#CCOCCOCCOCCNc1nc(N2CCN(C(=O)[C@H](Cc3ccc(O)cc3)n3cc([C@@H](N)CC(C)C)nn3)CC2)nc(N2CCN(C(=O)[C@H](Cc3ccc(O)cc3)n3cc([C@@H](N)CC(C)C)nn3)CC2)n1 ?
Kir21 inh: 0.31; DNA FID counter: 57*; ANO1 block: inactive

What do the screens show for `CCc1ccc(CNc2ccc3c(c2)ncn3CC)cc1`?
Kir21 inh: -0.44; ANO1 activ: -6.9*; SR-BI DiI-HDL act: -4; SR-BI DiI inh: 4; DNA FID counter: -3; ANO1 block: inactive

Results for CCC(C)[C@H]1CNCCN1CCc1cccc2ccccc12 (some centres not stated) ?
Kir21 inh: -3.2; ANO1 activ: inactive; SR-BI DiI-HDL act: 18; SR-BI DiI inh: -18; ANO1 block: 100*

What do the screens show for `N#Cc1ccc(C2=NC(C(F)(F)F)(C(F)(F)F)c3c(n(Cc4ccco4)c(=O)[nH]c3=O)N2)cc1`?
Kir21 inh: 0.47; ANO1 activ: inactive; SR-BI DiI-HDL act: -13; SR-BI DiI inh: 13; DNA FID counter: -19; ANO1 block: 100*

What do the screens show for `CC1CCC(C(C)C)C(OC(=O)CSc2nccc(=O)[nH]2)C1` (configuration not stated)?
Kir21 inh: -1.3; ANO1 activ: inactive; SR-BI DiI-HDL act: 8; SR-BI DiI inh: -8; DNA FID counter: -22; ANO1 block: inactive

Results for O=C(Cn1ncc2c([nH]c3ccccc32)c1=O)Nc1ccc(CN2CCCCC2)cc1 ?
Kir21 inh: 0.46; ANO1 activ: inactive; SR-BI DiI-HDL act: -3; SR-BI DiI inh: 3; DNA FID counter: 20; ANO1 block: inactive

Results for COc1cccc(/C=N/NC(=O)c2cc(-c3ccccn3)nc3ccccc23)c1O ?
ANO1 activ: inactive; SR-BI DiI-HDL act: -103; SR-BI DiI inh: 103*

What do the screens show for `CCC(=O)Nc1ccc(Cl)c(NC(=O)c2ccc(Br)o2)c1`?
Kir21 inh: 2.6; ANO1 activ: inactive; SR-BI DiI inh: 76*; DNA FID counter: -7; ANO1 block: inactive

How did Cc1ccc(S(=O)(=O)Nc2ccc(C(=O)NCCCN3CCOCC3)cc2)cc1[N+](=O)[O-] do in these assays?
Kir21 inh: 0.73; ANO1 activ: inactive; SR-BI DiI-HDL act: 14; SR-BI DiI inh: -14; ANO1 block: inactive

How did CCCC(O)(c1ccc(Cl)cc1)C(CN1CCOCC1)c1ccc(Cl)cc1 (configuration not stated) do in these assays?
Kir21 inh: -0.06; ANO1 activ: inactive; SR-BI DiI-HDL act: -79; SR-BI DiI inh: 79*; DNA FID counter: -16; ANO1 block: inactive

Results for CCOc1ccc(Cl)cc1CNCCCSc1ncccn1 ?
Kir21 inh: -1.8; ANO1 activ: inactive; SR-BI DiI-HDL act: 23; SR-BI DiI inh: -23; DNA FID counter: 5; ANO1 block: inactive

What do the screens show for `CCCSc1nnc(CSc2nc3ccccc3s2)n1-c1ccccc1`?
Kir21 inh: -2.3; ANO1 activ: inactive; SR-BI DiI-HDL act: 16; SR-BI DiI inh: -16; DNA FID counter: -17; ANO1 block: 100*

How did CC(=O)N1CCN(c2ccc(Oc3ccc([N+](=O)[O-])c(C(F)(F)F)c3)cc2)CC1 do in these assays?
Kir21 inh: -1.2; ANO1 activ: inactive; SR-BI DiI-HDL act: -22; SR-BI DiI inh: 22; DNA FID counter: -32; ANO1 block: 100*

How did Cc1ccccc1CN1[C@@H](C(C)C)COCCS1(=O)=O do in these assays?
Kir21 inh: -0.55; ANO1 activ: inactive; SR-BI DiI-HDL act: -17; SR-BI DiI inh: 17; ANO1 block: inactive

What do the screens show for `Cc1ccc(S(=O)(=O)NCCC(=O)NNC(=O)COc2ccccc2Cl)cc1C`?
ANO1 activ: inactive; SR-BI DiI-HDL act: 1; SR-BI DiI inh: -1

What do the screens show for `c1coc(CN=C2NC(=NCc3ccco3)c3ccccc32)c1`?
Kir21 inh: -6.2*; ANO1 activ: inactive; SR-BI DiI-HDL act: -5; SR-BI DiI inh: 5; DNA FID counter: 1; ANO1 block: inactive

How did CCCOc1ccc(Br)cc1CSC(=N)N do in these assays?
Kir21 inh: -8.2*; ANO1 activ: inactive; SR-BI DiI-HDL act: 3; SR-BI DiI inh: -3; DNA FID counter: 13; ANO1 block: 25*

How did Cc1cccc(Nc2nc(-c3sc(C)nc3C)cs2)c1 do in these assays?
Kir21 inh: -1.3; ANO1 activ: inactive; SR-BI DiI-HDL act: -85; SR-BI DiI inh: 85*; DNA FID counter: -20; ANO1 block: inactive

What do the screens show for `Cc1cccc(N2CCN(S(=O)(=O)c3ccc4c(c3)CCCN4C(=O)C3CCC3)CC2)c1C`?
Kir21 inh: -0.84; ANO1 activ: inactive; SR-BI DiI-HDL act: 2; SR-BI DiI inh: -2; DNA FID counter: -36; ANO1 block: inactive

What do the screens show for `O=C(CNC(=O)c1ccncc1)Nc1ccc(F)c(F)c1`?
Kir21 inh: 0.24; ANO1 activ: inactive; SR-BI DiI-HDL act: -1; SR-BI DiI inh: 1; DNA FID counter: -5; ANO1 block: inactive

Source: PubChem
